Experimental data taken from ChEMBL document CHEMBL5058577, “EUbOPEN Chemogenomics Library 2 (Multiplex)” (2022).

System: Fibroblast
Assay: Multiplex assay against human fibroblast
Format: toxicity, cell-based
Method in brief: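 Four dyes were applied at seeding to live cells: Hoechst33342, BioTracker Green Microtubule Cytoskeleton Dye, MitoTracker Red and Annexin V Alexa Fluor 680. Imaging after compound addition used a CQ1 microscope at 37°C and 5% CO2. CellPathfinder machine-learning gating then sorted cells into Hoechst high-intensity objects or normal cells, normal cells into healthy, pyknosed or fragmented nuclei, and pyknosed cells into mitotic or apoptotic, with tubulin, mitochondrial-mass and membrane-permeability phenotypes given as per cents of healthy-nucleus cells.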

[1] = 12 h, 1 µM, compound concentration 1 uM, replicate 1
[2] = 12 h, 1 µM, compound concentration 1 uM, replicate 2
[3] = 12 h, 10 µM, compound concentration 10 uM, replicate 1
[4] = 12 h, 10 µM, compound concentration 10 uM, replicate 2
[5] = 24 h, 1 µM, compound concentration 1 uM, replicate 1
[6] = 24 h, 1 µM, compound concentration 1 uM, replicate 2
[7] = 24 h, 10 µM, compound concentration 10 uM, replicate 1
[8] = 24 h, 10 µM, compound concentration 10 uM, replicate 2
[9] = 48 h, 1 µM, compound concentration 1 uM, replicate 1
[10] = 48 h, 1 µM, compound concentration 1 uM, replicate 2
[11] = 48 h, 10 µM, compound concentration 10 uM, replicate 1
[12] = 48 h, 10 µM, compound concentration 10 uM, replicate 2

With `Cc1c(CC(=O)O)c2cccnc2n1Cc1ccc(S(C)(=O)=O)cc1C(F)(F)F` [FEVIPIPRANT] the “Population Apoptotic (%)” value [1] was 44%, the “Population Fragmented Nuclei (%)” value [1] was 22% and the “Population Healthy Nuclei (%)” value [1] was 60%. The “Population Hoechst High Intensity Objects (%)” value [1] was 3%, the “Population Membrane Permeable-Phenotype (%)” value [1] was 1% and the “Population Mitochondria Different-Phenotype (%)” value [1] was 3%. For the same compound, the “Population Mitotic Cells (%)” value [1] was 55%, the “Population Normal (%)” value [1] was 96% and the “Population Pyknosed Nuclei (%)” value [1] was 18%. The “Population Tubulin-Different-Phenotype (%)” value [1] was 20%, the “Total Cell Count” value [1] was 156 and the “Population Apoptotic (%)” value [2] was 25%. For the same compound, the “Population Fragmented Nuclei (%)” value [2] was 33%, the “Population Healthy Nuclei (%)” value [2] was 48% and the “Population Membrane Permeable-Phenotype (%)” value [2] was 13%. The “Population Mitochondria Different-Phenotype (%)” value [2] was 12%, the “Population Mitotic Cells (%)” value [2] was 74% and the “Population Pyknosed Nuclei (%)” value [2] was 17%. For the same compound, the “Population Tubulin-Different-Phenotype (%)” value [2] was 56%, the “Population Apoptotic (%)” value [3] was 34% and the “Population Fragmented Nuclei (%)” value [3] was 10%. For the same compound, the “Population Healthy Nuclei (%)” value [3] was 71%, the “Population Hoechst High Intensity Objects (%)” value [3] was 3% and the “Population Membrane Permeable-Phenotype (%)” value [3] was 1%. For the same compound, the “Population Mitochondria Different-Phenotype (%)” value [3] was 4%, the “Population Mitotic Cells (%)” value [3] was 65% and the “Population Normal (%)” value [3] was 96%. The “Population Pyknosed Nuclei (%)” value [3] was 17%, the “Population Tubulin-Different-Phenotype (%)” value [3] was 25% and the “Total Cell Count” value [3] was 132. The “Population Apoptotic (%)” value [4] was 22%, the “Population Fragmented Nuclei (%)” value [4] was 21% and the “Population Healthy Nuclei (%)” value [4] was 54%. The “Population Hoechst High Intensity Objects (%)” value [4] was 5%, the “Population Membrane Permeable-Phenotype (%)” value [4] was 9% and the “Population Mitochondria Different-Phenotype (%)” value [4] was 6%. The “Population Mitotic Cells (%)” value [4] was 77%, the “Population Normal (%)” value [4] was 94% and the “Population Pyknosed Nuclei (%)” value [4] was 23%. For the same compound, the “Population Tubulin-Different-Phenotype (%)” value [4] was 55%, the “Total Cell Count” value [4] was 139 and the “Population Apoptotic (%)” value [5] was 55%. For the same compound, the “Population Fragmented Nuclei (%)” value [5] was 14%, the “Population Healthy Nuclei (%)” value [5] was 66% and the “Population Hoechst High Intensity Objects (%)” value [5] was 3%. The “Population Membrane Permeable-Phenotype (%)” value [5] was 1%, the “Population Mitochondria Different-Phenotype (%)” value [5] was 5% and the “Population Mitotic Cells (%)” value [5] was 44%. For the same compound, the “Population Normal (%)” value [5] was 96%, the “Population Pyknosed Nuclei (%)” value [5] was 19% and the “Population Tubulin-Different-Phenotype (%)” value [5] was 23%. The “Total Cell Count” value [5] was 156, the “Population Apoptotic (%)” value [6] was 52% and the “Population Fragmented Nuclei (%)” value [6] was 35%. The “Population Healthy Nuclei (%)” value [6] was 47%, the “Population Membrane Permeable-Phenotype (%)” value [6] was 4% and the “Population Mitochondria Different-Phenotype (%)” value [6] was 8%. The “Population Mitotic Cells (%)” value [6] was 48%, the “Population Pyknosed Nuclei (%)” value [6] was 17% and the “Population Tubulin-Different-Phenotype (%)” value [6] was 50%. For the same compound, the “Total Cell Count” value [6] was 150, the “Population Apoptotic (%)” value [7] was 57% and the “Population Fragmented Nuclei (%)” value [7] was 16%. The “Population Healthy Nuclei (%)” value [7] was 67%, the “Population Hoechst High Intensity Objects (%)” value [7] was 1% and the “Population Membrane Permeable-Phenotype (%)” value [7] was 1%. For the same compound, the “Population Mitochondria Different-Phenotype (%)” value [7] was 2%, the “Population Mitotic Cells (%)” value [7] was 42% and the “Population Normal (%)” value [7] was 98%. For the same compound, the “Population Pyknosed Nuclei (%)” value [7] was 16%, the “Population Tubulin-Different-Phenotype (%)” value [7] was 24% and the “Total Cell Count” value [7] was 130. For the same compound, the “Population Apoptotic (%)” value [8] was 31%, the “Population Fragmented Nuclei (%)” value [8] was 22% and the “Population Healthy Nuclei (%)” value [8] was 55%. The “Population Hoechst High Intensity Objects (%)” value [8] was 7%, the “Population Membrane Permeable-Phenotype (%)” value [8] was 5% and the “Population Mitochondria Different-Phenotype (%)” value [8] was 5%. For the same compound, the “Population Mitotic Cells (%)” value [8] was 68%, the “Population Normal (%)” value [8] was 92% and the “Population Pyknosed Nuclei (%)” value [8] was 21%. For the same compound, the “Population Tubulin-Different-Phenotype (%)” value [8] was 52%, the “Total Cell Count” value [8] was 146 and the “Population Apoptotic (%)” value [9] was 65%. The “Population Fragmented Nuclei (%)” value [9] was 16%, the “Population Healthy Nuclei (%)” value [9] was 67% and the “Population Hoechst High Intensity Objects (%)” value [9] was 5%. For the same compound, the “Population Membrane Permeable-Phenotype (%)” value [9] was 0%, the “Population Mitochondria Different-Phenotype (%)” value [9] was 4% and the “Population Mitotic Cells (%)” value [9] was 35%. For the same compound, the “Population Normal (%)” value [9] was 94%, the “Population Pyknosed Nuclei (%)” value [9] was 16% and the “Population Tubulin-Different-Phenotype (%)” value [9] was 16%. For the same compound, the “Total Cell Count” value [9] was 132, the “Population Apoptotic (%)” value [10] was 63% and the “Population Fragmented Nuclei (%)” value [10] was 39%. The “Population Healthy Nuclei (%)” value [10] was 47%, the “Population Hoechst High Intensity Objects (%)” value [10] was 6% and the “Population Membrane Permeable-Phenotype (%)” value [10] was 4%. For the same compound, the “Population Mitochondria Different-Phenotype (%)” value [10] was 8%, the “Population Mitotic Cells (%)” value [10] was 36% and the “Population Normal (%)” value [10] was 93%. The “Population Pyknosed Nuclei (%)” value [10] was 12%, the “Population Tubulin-Different-Phenotype (%)” value [10] was 47% and the “Total Cell Count” value [10] was 157. The “Population Apoptotic (%)” value [11] was 73%, the “Population Fragmented Nuclei (%)” value [11] was 22% and the “Population Healthy Nuclei (%)” value [11] was 62%. For the same compound, the “Population Hoechst High Intensity Objects (%)” value [11] was 2%, the “Population Membrane Permeable-Phenotype (%)” value [11] was 0% and the “Population Mitochondria Different-Phenotype (%)” value [11] was 3%. For the same compound, the “Population Mitotic Cells (%)” value [11] was 26%, the “Population Normal (%)” value [11] was 97% and the “Population Pyknosed Nuclei (%)” value [11] was 14%. For the same compound, the “Population Tubulin-Different-Phenotype (%)” value [11] was 29%, the “Total Cell Count” value [11] was 132 and the “Population Apoptotic (%)” value [12] was 58%. For the same compound, the “Population Fragmented Nuclei (%)” value [12] was 32%, the “Population Healthy Nuclei (%)” value [12] was 53% and the “Population Membrane Permeable-Phenotype (%)” value [12] was 3%. The “Population Mitochondria Different-Phenotype (%)” value [12] was 2%, the “Population Mitotic Cells (%)” value [12] was 41% and the “Population Tubulin-Different-Phenotype (%)” value [12] was 52%. For the same compound, the “Total Cell Count” value [12] was 171.
